Bioassay records as filed in PubChem.
M1 antagonist – blocks the rat M1 muscarinic receptor response to acetylcholine. CHO-M1 cells, Fluo-4 calcium, ACh EC80 antagonist mode; hits give low values. B-score at 10 µM. 64,000 tested, 3.4% active;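 active = calcium fluorescence response, raw or row-and-column corrected B-score, differing from the plate sample mean either way at a set confidence level, mostly lower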
M1 agonist – M1 muscarinic receptor agonism; B-score at 10 µM; CHO-M1 cells, Fluo-4 calcium fluorescence, agonist mode; hits give high values; 64,000 tested, 3% active;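 active = fluorescence rise, raw or as B-score row- and column-corrected plate score, outside the 99.7% band of its plate's samples, either direction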
D1 allo mod – allosteric modulators of human D1 dopamine receptor; P21728; HEK293 D1, CRE-luciferase, dopamine EC30 potentiation; actives deviate in either direction; B-score at 10 µM; 58,000 tested, 5.9% active;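 active = luminescence count or its row- and column-corrected plate score outside the 99.7% band of the plate's sample wells, on either side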
mHtt clearance – compounds clearing mutant huntingtin protein | HeLa Exon1htt(103Q)mCFP, aggregate imaging; zero = plate's median compound well | inhibition, % at 1.5 µM | 47,000 tested, 0.42% active | AID 853;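 active = inhibition of aggregate fluorescence above about 70%, also judged a hit by eye on the cell image, limit read from the data, passing the limit was not always enough; inconclusive = no rule stated for this call; inactive = not judged a hit on image review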;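 note: cells exposed to compound for three days before fixation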
RORA act – activators of human nuclear receptor RORA; P35398; CHO-K1 Gal4-RORA LBD luciferase reporter, luminescence; percent increase over mock-subtracted basal signal; activation, % at 10 µM; 65,000 tested, 1.5% active; AID 560;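 active = activation above the mean of all tested compounds plus 3 SD, cut at about 49% in these data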
SF1 activator – activates the human nuclear receptor SF-1. Q13285. CHO-K1 Gal4-SF-1 LBD luciferase reporter; % increase over DMSO SF-1-specific signal. activation, % at 10 µM. 65,000 tested, 1.9% active;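 active = activation above the mean activation of all tested compounds plus 3 SD, cut at about 50% in these data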
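material = CHO-K1 cells with Gal4–hSF-1 LBD chimera plus Gal4-driven luciferase | compound = 10 µM single point, 1% DMSO | incubation = 20 h compound exposure at 37 °C after 1 h cell settling | measured by = SteadyLite luciferase luminescence | evaluation = percent activation relative to DMSO median and mock-transfected background | control set = DMSO negative control and −SF1 background wells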
M1 ag confirm – rat M1 muscarinic agonism, confirmation | CHO-M1 cells, Fluo-4 calcium fluorescence, agonist mode; actives lie on both sides | 1,700 tested, 19% active | shares compounds with M1 agonist | fluorescence change (max-min) at 10 µM;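 active = fluorescence change differs from the solvent-only DMSO control mean at a set confidence level in both duplicate runs; inconclusive = differs from solvent-only control mean in just one of two runs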;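 note: an EC20 dose of acetylcholine follows compound addition during the same imaging run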
M4 agonist ctr – counter-screen for M1 agonists: activity at rat M4 receptor; shares compounds with M1 agonist; CHO M4/Gqi5 cells, Fluo-4 calcium fluorescence, agonist mode; actives lie on both sides; fluorescence change (max-min) at 10 µM; 1,700 tested, 9% active;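 active = fluorescence change differing from the plate's solvent-only control wells at 99.7% confidence in both duplicates, whether higher or lower; inconclusive = differs from solvent controls in only one of two duplicates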
Target sequence (P08485 whole entry, looked up): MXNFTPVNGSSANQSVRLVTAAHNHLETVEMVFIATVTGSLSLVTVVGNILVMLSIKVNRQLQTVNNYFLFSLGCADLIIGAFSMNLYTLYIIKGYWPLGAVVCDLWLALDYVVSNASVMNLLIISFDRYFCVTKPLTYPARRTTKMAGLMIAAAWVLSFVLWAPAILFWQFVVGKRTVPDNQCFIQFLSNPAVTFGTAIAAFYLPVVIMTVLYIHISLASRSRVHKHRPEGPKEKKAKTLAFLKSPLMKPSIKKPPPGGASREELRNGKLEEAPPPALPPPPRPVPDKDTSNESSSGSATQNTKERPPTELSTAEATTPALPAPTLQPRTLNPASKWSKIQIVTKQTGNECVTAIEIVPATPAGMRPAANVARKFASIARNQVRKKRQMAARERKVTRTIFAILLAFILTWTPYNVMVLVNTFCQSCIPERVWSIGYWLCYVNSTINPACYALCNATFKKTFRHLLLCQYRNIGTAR
Large screens that a line does not name were inactive (follow-up assays come after a bar, where shown). Rows were chosen to be rich in hits. Some 11% of all compounds tested hit in one or more screens of this group.

O=C(c1cccs1)N1CCN(S(=O)(=O)N2CCOCC2)CC1	mHtt clearance inconclusive
Cn1cc(C(=O)c2ccccc2)cc1-c1nc2ccccc2n1C	M1 agonist 6.5 (no result: mHtt clearance) | M1 ag confirm inactive | M4 agonist ctr inactive
COc1ccc(-c2noc(-c3ccccc3C(=O)NCc3ccco3)n2)cc1OC	M1 agonist 4.7 (no result: mHtt clearance) | M1 ag confirm inactive | M4 agonist ctr inactive
CC(C)CCN1C(=O)c2ccccc2C1C(=O)NCc1cccnc1 (configuration not stated)	none (no result: M1 antagonist, M1 agonist, D1 allo mod, RORA act, SF1 activator)
O=C1CSC(c2cccs2)N1c1ccccc1 (configuration not stated)	none (no result: mHtt clearance)
CN(C)c1ccc(N=Cc2nc(-c3ccccc3)oc2O)cc1	M1 agonist 20.6 (no result: mHtt clearance) | M1 ag confirm 147 | M4 agonist ctr inactive
CC(=O)Nc1ccc(N2CCN(C(=O)c3cccs3)CC2)cc1	none (no result: mHtt clearance)
O=C(NCC(=O)N(c1ccccc1)C(C(=O)NC1CCCCC1)c1ccncc1)c1ccco1 (configuration not stated)	M1 agonist 2.5 (no result: D1 allo mod) | M1 ag confirm inactive | M4 agonist ctr inconclusive
CCOC(=O)Cn1nc(-c2ccc(Cl)cc2)cc1N	none
C=CCN=C1SCC(=O)N1S(=O)(=O)c1ccc(C)cc1	M1 agonist 3.54 (no result: mHtt clearance) | M1 ag confirm inactive | M4 agonist ctr inactive
Cc1ccc2c(c1)N(CCCC(=O)NCCCN1CCCC1=O)C(=O)CO2	none (no result: mHtt clearance)
O=C1NC(=O)c2cc(NC(=O)C3CCCCC3)ccc21	none (no result: M1 antagonist)
CN(C)c1oc(-c2ccccc2F)nc1C#N	M1 agonist 8.3 | M1 ag confirm inactive | M4 agonist ctr inactive
CCOc1ccc(N=c2scc(-c3ccc(OC)cc3)n2CCO)cc1	none (no result: M1 antagonist, M1 agonist, D1 allo mod, RORA act, SF1 activator)
COc1ccc(S(=O)(=O)Nc2ccccc2C(=O)NCc2ccco2)cc1	M1 agonist 3.9 | M1 ag confirm inactive | M4 agonist ctr inactive
CCOC(=O)c1c(NCC2CCCO2)c2ccccc2[nH]c1=O (configuration not stated)	none (no result: M1 antagonist, M1 agonist, D1 allo mod, RORA act, SF1 activator)
O=C(NC1CC1)c1c[nH]c2ccc(S(=O)(=O)Nc3cccc(C(F)(F)F)c3)cc2c1=O	M1 agonist -1.86 | M1 ag confirm inactive | M4 agonist ctr inconclusive
CCCn1nnnc1SCC(=O)Nc1nnc(CC)s1	M1 agonist 2.6 | M1 ag confirm inactive | M4 agonist ctr inconclusive
C=CCN1C(c2ccccc2)=CS/C1=C(\C#N)c1nnc2n1CCCCC2	none (no result: mHtt clearance)
COCCNC(=O)CN(C(=O)Cn1nnc2ccccc21)c1ccc(C)c(F)c1	none (no result: M1 antagonist, M1 agonist, D1 allo mod, RORA act, SF1 activator)
O=C(C1CCN(S(=O)(=O)c2cccc3cccnc23)CC1)N1CCN(c2ccc(Cl)cc2)CC1	M1 agonist 3.37 (no result: mHtt clearance) | M1 ag confirm inactive | M4 agonist ctr inactive
CCOC(=O)c1cc2c(=O)n3cccc(C)c3nc2n(Cc2ccco2)c1=NC(=O)c1cccnc1	M1 agonist 39.9 (no result: mHtt clearance) | M1 ag confirm 180 | M4 agonist ctr inactive
Cn1c(CSc2nc3ccccc3s2)n[nH]c1=S	none
CCN(CCNC(=O)c1cc(C)nn1-c1ccccc1)c1ccccc1	none (no result: mHtt clearance)
CCCCC(=O)Nc1ccc(C(=O)NCc2ccncc2)cc1	M1 agonist 19 (no result: mHtt clearance) | M1 ag confirm inconclusive | M4 agonist ctr inactive
Cn1ccnc1C(O)c1cc(C(C)(C)C)c(O)c(C(C)(C)C)c1 (configuration not stated)	none
CCCC(=O)c1ccc(N2CCN(C(=O)c3ccccc3Br)CC2)c(F)c1	M1 antagonist -3.2, M1 agonist 3.1 | M1 ag confirm inconclusive | M4 agonist ctr inactive
O=C(c1ccco1)N1C(=O)c2cccc3cccc1c23	none
CCn1c(SCC(=O)N2CCN(c3ccc(F)cc3)CC2)nc2ccccc2c1=O	none (no result: mHtt clearance)
CN1CCN(C(=O)CSc2nc(-c3cccs3)cc(-c3cccs3)c2C#N)CC1	M1 agonist 5.7 (no result: mHtt clearance) | M1 ag confirm inactive | M4 agonist ctr inactive
CCOC(=O)c1cc2c(=O)n3ccccc3nc2n(Cc2ccco2)c1=NC(=O)c1cccnc1	M1 agonist 6.21 | M1 ag confirm 146 | M4 agonist ctr inactive
COc1ccc(CCN(C)C(=O)N2CCOCC2)cc1OC	none
COc1ccccc1N1CCN(C(=O)CSc2nc(-c3ccco3)cc(C(F)(F)F)n2)CC1	M1 agonist 7.53 | M1 ag confirm inactive | M4 agonist ctr inactive
CCCCCCNc1c(C(=O)OCC)c(=O)[nH]c2ccccc12	M1 agonist 5.43 (no result: mHtt clearance) | M1 ag confirm inactive | M4 agonist ctr inactive
COc1ccc2c(c1)CCc1c(C(=O)NCc3ccco3)noc1-2	none (no result: mHtt clearance)
O=C1CC(NC23CC4CC(CC(C4)C2)C3)C(=O)N1c1ccc2c(c1)OCO2 (configuration not stated)	none
CN(C)/C=N/c1c(C(=O)NCc2ccccc2)nnn1Cc1ccccc1	none
COc1cccc2cc(-c3nc(-c4cccs4)cs3)c(=O)oc12	M1 agonist 13.9, D1 allo mod -2.39, RORA act 55.4 (no result: mHtt clearance) | M1 ag confirm inconclusive | M4 agonist ctr inconclusive
C=C1[C@@H](C)C2[C@H](Cc3ccccc3)NC(=O)[C@]23OC(=O)CC[C@H](O)CCC[C@H](C)C/C=C/[C@H]3[C@@H]1O (some centres not stated)	none (no result: mHtt clearance)
FC(F)C(F)(F)C(F)(F)C(F)(F)c1cc(-c2ccccc2)n[nH]1	none (no result: mHtt clearance)
CCOC(=O)C1CCN(C(=O)CNS(=O)(=O)c2cccs2)CC1	none (no result: mHtt clearance)
O=S(=O)(c1ccccc1)c1cccc(S(=O)(=O)N2CCCCC2)c1	none (no result: M1 antagonist, M1 agonist)
CCOC(=O)C1CCCN(c2c(NCc3ccco3)c(=O)c2=O)C1 (configuration not stated)	M1 agonist 6.1 (no result: mHtt clearance) | M1 ag confirm inactive | M4 agonist ctr inactive
CCOC(=O)C1CCN(c2nc(-c3ccccc3)nc3c2oc2ccccc23)CC1	M1 agonist 5.84 | M1 ag confirm inactive | M4 agonist ctr inactive
CC(=O)c1cccc(NC(=O)Nc2ccc3c(c2)N(C)C(=O)CS3)c1	M1 agonist 3.18 (no result: D1 allo mod, mHtt clearance) | M1 ag confirm inactive | M4 agonist ctr inconclusive
CCOC(=O)c1c(C)[nH]c(C)c1C(=O)CSc1nnc(-c2ccco2)n1Cc1ccccc1	none (no result: mHtt clearance)
COc1ccc(N=c2oc3c(OC)cccc3cc2C(=O)NCc2ccco2)cc1OC	M1 agonist 15, D1 allo mod -3.9 (no result: mHtt clearance) | M1 ag confirm inactive | M4 agonist ctr inactive
